Measurements reported in article PMC3501882 (Diabetes, 2012).
Residues, ends and D or L forms follow the SMILES beside them.

What was measured:
BDC-2.5 T-cell clone = experiment: IFN-γ response of T-cell clone to antigen; format: cell-based, NOD mouse; settings: for IFN-γ response of BDC-2.5 to peptide (in words): increasing peptide concentrations, before and after TGase treatment, Fig. 1B, 1C
[1] = format: physicochemical; settings: poorly soluble peptides were used as suspensions in assays
[2] = tested on: guinea pig transglutaminase; settings: increasing putrescine 0.06–15.6 mmol/L in the reaction mixture; gel lanes 2–10
PD-12.4.4 T-cell clone = experiment: IFN-γ response of insulin-reactive T-cell clone to antigen; format: cell-based, NOD mouse; settings: for IFN-γ response of PD-12.4.4 to peptide (in words): increasing peptide concentrations, Fig. 1A, 1D
[3] = tested on: CD4 T cells from BDC-2.5 TCR-Tg mice; experiment: T-cell proliferation assay; format: cell-based, mouse; settings: for Proliferative response of BDC-2.5 TCR-Tg CD4 T cells (in words): Fig. 2A, WE14 at 200 μg/mL (120 μmol/L)
Outline: (§1)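 Spleen cells from TCR-transgenic NOD mice (2–5 months old) labeled with 2.5 μmol/L CFSE. Cultured at 1 × 10^6/well with peptide antigen, medium, or anti-CD3ε 0.1 μg/mL for 4 days. Cells stained for CD4 and analysed by flow cytometry, gated on CD4/lymphocyte events. Read-out: percentage of divided cells, mean and SD per mouse over two independent experiments.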

[4] = tested on: CD4 T cells from BDC-6.9 TCR-Tg mice; experiment: T-cell proliferation assay; format: cell-based, mouse; settings: Fig. 2A; negative control T cells
Outline: as §1

Molecule	IFN-γ response of BDC-2.5 to peptide (in words) (BDC-2.5 T-cell clone)	Solubility in water (in words) [1]	IFN-γ response of PD-12.4.4 to peptide (in words) (PD-12.4.4 T-cell clone)	Proliferative response of BDC-2.5 TCR-Tg CD4 T cells (in words) [3]	further results
WSRMDELAKELTAE [WE14-Q6E]	no better than unmodified WE14	solubilized directly in sterile water			
CSCC[C@H](NC(=O)[C@H](CCCNC(=N)N)NC(=O)[C@H](CO)NC(=O)[C@@H](N)Cc1c[nH]c2ccccc12)C(=O)N[C@@H](CC(=O)O)C(=O)N[C@@H](CCC(N)=O)C(=O)N[C@@H](CC(C)C)C(=O)N[C@@H](C)C(=O)N[C@@H](CCCCN)C(=O)N[C@@H](CCC(=O)O)C(=O)N[C@@H](CC(C)C)C(=O)N[C@H](C(=O)N[C@@H](C)C(=O)N[C@@H](CCC(=O)O)C(=O)O)[C@@H](C)O [WE14] (H-WSRMDQLAKELTAE-OH)		solubilized directly in sterile water			
NCCCCN [putrescine]					Effect of putrescine on antigenicity of β-Mem positive control antigen (BDC-2.5 T-cell clone; data not shown): did not affect the antigenicity; Effect of inhibitor in TGase reaction on BDC-2.5 response to converted peptide (BDC-2.5 T-cell clone; increasing putrescine 0.06–15.6 mmol/L, Fig. 6A top, lanes 2–10): diminished T-cell responses; Effect of inhibitor on TGase-catalysed WE14 oligomerization [2]: decreasing peptide oligomerization
KCNTATCATQRLANFLVRSS [KS20]	remain inactive		did not respond	no proliferative response	Effect of TGase treatment of the peptide on T-cell proliferation ([3]; any peptide concentration tested, data not shown): did not alter the T-cell proliferation responses; Proliferative response of BDC-6.9 TCR-Tg CD4 T cells (in words) [4]: no proliferative response
DTKVMKCVLEVISD [ChgA29–42]	not antigenic	only poorly soluble in water	not antigenic at higher or lower peptide concentrations	no proliferative response	IFN-γ response of PD-12.4.4 to peptide at 66 μg/mL (PD-12.4.4 T-cell clone; 66 μg/mL (42 μmol/L), in the absence of TGase): very small PD-12.4.4 response; Effect of TGase treatment on antigenicity of the peptide (BDC-2.5 T-cell clone; BDC-2.5 (for WE14 also BDC-10.1 and BDC-9.46), IFN-γ ELISA): did not lead to an increase of antigenicity; Proliferative response of BDC-6.9 TCR-Tg CD4 T cells (in words) [4]: no proliferative response
EKAHRPIWARMDAKK				responded	
FVKQHLCGSHLVEALYLVCGERGFFYTPMS [insulin B-chain]	remain inactive	only poorly soluble in water	responded		Effect of TGase treatment on PD-12.4.4 response (PD-12.4.4 T-cell clone; Fig. 1D): not increased significantly
